The values below come from ChEMBL document CHEMBL3259725, “Synthesis of stable aromatic and heteroaromatic sulfonyl-amidoximes and evaluation of their antioxidant and lipid peroxidation activity” (Eur J Med Chem, 2014).

Active and inactive are the calls of the source. The calls are words filed in the database; no cut-off is given here.

Holding throughout (assay type): functional
Experiment [1] in a line: Antioxidant activity assessed as inhibition of Fe3+/ascorbic acid-induced hydroxyl radical formation by measuring DMSO-induced formaldehyde production at 100 uM after 30 mins relative to control. The gist of the method: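 Hydroxyl radicals were generated by Fe3+/ascorbic acid in 50 mM phosphate buffer, pH 7.4, containing 0.1 mM EDTA and 33 mM DMSO, with compounds at 0.1 mM. Radical yield was measured as formaldehyde formed from DMSO oxidation, determined by the Nash method.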

Experiment [2] can be described thus: Antioxidant activity assessed as inhibition of AAPH-induced linoleic acid peroxidation by UV spectrophotometric analysis. The gist of the method:
(§1)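 Linoleic acid dispersion (16 mM stock) in 0.05 M phosphate buffer, pH 7.4, pre-equilibrated at 37 °C. Oxidation was started with AAPH (40 mM stock solution) as radical initiator, with test compound added in DMSO. Conjugated diene hydroperoxide formation was followed as the rise in absorbance at 234 nm at 37 °C. The control contained the same level of DMSO without antioxidant.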

For experiment [3], the system named is Radical scavenging activity. Put plainly: Antioxidant activity assessed as reduction of DPPH free radical formation at 100 uM after 20 mins relative to control. Details: scale not given: the % may be the effect or the level left. The gist of the method: (§2)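 Compounds at a final 100 concentration were mixed with the stable radical DPPH, using ethanol as the control solution. Absorbance at 517 nm was read after 20 and 60 min at room temperature. Each assay was run at least in triplicate.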
(DPPH is a stable violet radical that fades when it is reduced.)

In experiment [4] the test system is Radical scavenging activity. Put plainly: Antioxidant activity assessed as reduction of DPPH free radical formation at 100 uM after 60 mins relative to control. Details: scale not given: the % may be the effect or the level left. The gist of the method:
as §2

Experiment [5] is described as follows: Antioxidant activity assessed as inhibition of AAPH-induced linoleic acid peroxidation at 100 uM by UV spectrophotometric analysis relative to control. The gist of the method:
as §1

On to `Cc1c(C)c2c(c(C)c1O)CCC(C)(C(=O)O)O2` (stereo unspecified) [TROLOX], for which the inhibition in experiment [1] came to 88%. Moreover, in experiment [2], the IC50 amounted to 55 µM.
For the molecule `Cc1ccc(S(=O)(=O)O/N=C(\N)c2ccncc2)cc1`, the outcome in experiment [3] and in experiment [4] was inactive. Also, the inhibition in experiment [1] is 32%. Also, the inhibition result in experiment [5] is “inactive”.
Turning to `CCCS(=O)(=O)O/N=C(\N)c1ccncc1`, the result in experiment [3] was inactive. The Activity in experiment [4] is 4%. Further, the inhibition in experiment [1] stood at 66%. In experiment [5], the inhibition result was “inactive”.
With `N/C(=N\O)c1ccc([N+](=O)[O-])cc1`, the Activity in experiment [3] came out at 3%; in experiment [4], 4%. Moreover, the inhibition worked out at 85% in experiment [1] and 41% in experiment [5].
On to `CCCCCCCCCCS(=O)(=O)O/N=C(\N)c1ccc([N+](=O)[O-])cc1`, for which the figures for the Activity in experiment [3] and in experiment [4] were 3% and 12%, respectively. For the same molecule, the inhibition in experiment [1] was 48%. Further, in experiment [5], the inhibition result was “inactive”.
On to `N=C(NOS(=O)(=O)c1ccccc1)c1ccccn1`, for which the Activity in experiment [3] is 4%. The result in experiment [4] was inactive. Further, the results for the inhibition in experiment [1] and in experiment [5] were 32% and 30%, respectively.
Consider `CCCS(=O)(=O)O/N=C(\N)c1cccnc1`, for which the results for the Activity in experiment [3] and in experiment [4] were 23% and 27%, respectively. In addition, the values for the inhibition in experiment [1] and in experiment [5] were 63% and 16%, respectively.
Consider `CCCCCCCCCCCCCCCCS(=O)(=O)O/N=C(\N)c1ccncc1`, for which the Activity was found to be 14% in experiment [3] and 21% in experiment [4]. For the same molecule, in experiment [1], the inhibition result was “inactive”. Besides, the inhibition in experiment [5] came to 12%.
For `CCCCCCCCCCCCCCCCS(=O)(=O)O/N=C(\N)c1ccccn1`, the Activity was found to be 4% in experiment [3] and 1% in experiment [4]. In experiment [1], the inhibition result was “inactive”. Also, the inhibition in experiment [5] amounted to 21%.
Regarding `N=C(NOS(=O)(=O)c1ccccc1)c1ccncc1`, the Activity in experiment [3] was found to be 2%; in experiment [4] it was 11%. The figures for the inhibition in experiment [1] and in experiment [5] were 44% and 22%, respectively.
Turning to `NC(=NO)c1ccncc1`, the Activity was found to be 3% in experiment [3] and 7% in experiment [4]. Moreover, the inhibition in experiment [1] was 87%. Moreover, the inhibition entry in experiment [5] was “inactive”.
Regarding `N/C(=N\OS(=O)(=O)c1ccccc1)c1ccc([N+](=O)[O-])cc1`, the values for the Activity in experiment [3] and in experiment [4] were 4% and 8.4%, respectively. Besides, the values for the inhibition in experiment [1] and in experiment [5] were 34% and 5%, respectively.
Turning to `Cc1ccc(S(=O)(=O)O/N=C(\N)c2ccccn2)cc1`, the Activity in experiment [3] is 5%; in experiment [4], 4%. In experiment [1], the inhibition worked out at 72%. Besides, the IC50 in experiment [2] was found to be 80 µM.
`N/C(=N\OS(=O)(=O)c1ccc([N+](=O)[O-])cc1)c1cccnc1`: the Activity turned out to be 8% in experiment [3] and 11% in experiment [4]. Moreover, in experiment [1], the inhibition was determined as 18%. Besides, in experiment [2], the 50% inhibitory concentration (IC50) was found to be 85 µM.
With `CCCCCCCCCCCCCCCCS(=O)(=O)O/N=C(\N)c1cccnc1`, the Activity in experiment [3] was determined as 7%; in experiment [4] it was 16%. In addition, the inhibition in experiment [1] worked out at 69%. For the same molecule, in experiment [2], the IC50 was determined as 70 µM.
`CCCS(=O)(=O)O/N=C(\N)c1ccc([N+](=O)[O-])cc1`: the Activity in experiment [3] came to 10%; in experiment [4], 19%. Besides, the inhibition came out at 75% in experiment [1] and 22% in experiment [5].
Consider `CCCS(=O)(=O)O/N=C(\N)c1ccccn1`, for which the Activity in experiment [3] came to 6%; in experiment [4], 1%. Besides, the inhibition in experiment [1] is 83%. Moreover, in experiment [5], the inhibition result is “inactive”.
As for `N/C(=N\OS(=O)(=O)c1ccc([N+](=O)[O-])cc1)c1ccccn1`, the Activity in experiment [3] and in experiment [4] was 32% throughout. Besides, the inhibition in experiment [1] was 98%. For the same molecule, the IC50 in experiment [2] was found to be 72 µM.
For the molecule `CC(Cc1ccc(O)c(O)c1)C(C)Cc1ccc(O)c(O)c1` (stereo unspecified), the Activity in experiment [3] came to 77%; in experiment [4], 81%.
With `Cc1ccc(S(=O)(=O)O/N=C(\N)c2ccc([N+](=O)[O-])cc2)cc1`, the Activity was determined as 10% in experiment [3] and 11% in experiment [4]. Further, the inhibition in experiment [1] came out at 78%; in experiment [5], 25%.
The corresponding values for `N=C(NOS(=O)(=O)c1ccccc1)c1cccnc1` are 24%, 25%, 28% and 21%.
For the molecule `N/C(=N\O)c1ccccn1`, the Activity in experiment [3] turned out to be 11%; in experiment [4], 14%. The inhibition in experiment [1] was found to be 81%. Further, the inhibition result in experiment [5] was “inactive”.
Take `NC(=NOS(=O)(=O)c1ccc([N+](=O)[O-])cc1)c1ccncc1`: the Activity amounted to 13% in experiment [3] and 20% in experiment [4]. Besides, the inhibition stood at 0% in experiment [1] and 49% in experiment [5].
Regarding `Cc1ccc(S(=O)(=O)O/N=C(\N)c2cccnc2)cc1`, the Activity in experiment [3] was determined as 34%; in experiment [4], 41%. Also, the inhibition in experiment [1] was determined as 95%; in experiment [5] it was 43%.
The matching figures for `CCCCCCCCCCS(=O)(=O)O/N=C(\N)c1cccnc1`: 20%, 24%, 72% and 33%.
For `CCCCCCCCCCCCCCCCS(=O)(=O)O/N=C(\N)c1ccc([N+](=O)[O-])cc1`, the Activity in experiment [3] was 21%; in experiment [4], 24%. Besides, the inhibition is 100% in experiment [1] and 3% in experiment [5].
Regarding `N/C(=N\O)c1cccnc1`, the Activity was found to be 12% in experiment [3] and 15% in experiment [4]. Also, the inhibition in experiment [1] is 60%. In experiment [5], the inhibition result is “inactive”.
`CCCCCCCCCCS(=O)(=O)O/N=C(\N)c1ccccn1`: the results for the Activity in experiment [3] and in experiment [4] were 11% and 10%, respectively. In addition, the inhibition came to 79% in experiment [1] and 46% in experiment [5].
Turning to `N/C(=N\OS(=O)(=O)c1ccc([N+](=O)[O-])cc1)c1ccc([N+](=O)[O-])cc1`, the Activity in experiment [3] is 34%; in experiment [4], 38%. The inhibition result in experiment [1] was “inactive”. The IC50 in experiment [2] turned out to be 66.5 µM.
For the molecule `CCCCCCCCCCS(=O)(=O)O/N=C(\N)c1ccncc1`, the figures for the Activity in experiment [3] and in experiment [4] were 14% and 21%, respectively. The inhibition was 70% in experiment [1] and 28% in experiment [5].

The inhibition is how much of the control response was suppressed. What is called IC50 is the concentration that gives 50% inhibition.
